Measurements from ChEMBL document CHEMBL2390921, “A novel benzazepinone sodium channel blocker with oral efficacy in a rat model of neuropathic pain” (Bioorg Med Chem Lett, 2013).

Columns and labels:
[1] = Plasma clearance in Sprague-Dawley rat at 3 mg/kg, po and 1 mg/kg, iv; assay type: ADME, organism-based
Procedure, shortened: (§1)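 Fasted male Sprague–Dawley rats (n = 3 per route) were dosed with 1.5 mg/mL solutions in PEG300/water or DMSO/PEG300/water, either 1.0 mg/kg iv via femoral-vein cannula or 3.0 mg/kg by oral gavage. Blood was sampled at 5 min (iv only), 15 and 30 min, and 1, 2, 4, 6 and 8 h. Plasma levels were measured by LC–MS/MS after acetonitrile protein precipitation.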

Rattus norvegicus [2] = assay: Dose normalized AUC in Sprague-Dawley rat at 3 mg/kg, po; assay type: ADME, organism-based; set-up: dose 3 mg/kg, route oral; conditions: in vivo; procedure, shortened: as §1
[3] = Oral bioavailability in Sprague-Dawley rat at 3 mg/kg; assay type: ADME, organism-based; conditions: in vivo; procedure, shortened: as §1
[4] = Half life in Sprague-Dawley rat at 3 mg/kg, po and 1 mg/kg, iv; assay type: ADME, organism-based; conditions: in vivo; procedure, shortened: as §1
[5] = molecular target: Sodium channel protein type 9 subunit alpha (Homo sapiens, UniProt Q15858); assay: Inhibition of human NaV1.7 channel expressed in HEK293 cells by FRET assay; assay type: cell-based
Sequence of Sodium channel protein type 9 subunit alpha (Q15858 whole entry): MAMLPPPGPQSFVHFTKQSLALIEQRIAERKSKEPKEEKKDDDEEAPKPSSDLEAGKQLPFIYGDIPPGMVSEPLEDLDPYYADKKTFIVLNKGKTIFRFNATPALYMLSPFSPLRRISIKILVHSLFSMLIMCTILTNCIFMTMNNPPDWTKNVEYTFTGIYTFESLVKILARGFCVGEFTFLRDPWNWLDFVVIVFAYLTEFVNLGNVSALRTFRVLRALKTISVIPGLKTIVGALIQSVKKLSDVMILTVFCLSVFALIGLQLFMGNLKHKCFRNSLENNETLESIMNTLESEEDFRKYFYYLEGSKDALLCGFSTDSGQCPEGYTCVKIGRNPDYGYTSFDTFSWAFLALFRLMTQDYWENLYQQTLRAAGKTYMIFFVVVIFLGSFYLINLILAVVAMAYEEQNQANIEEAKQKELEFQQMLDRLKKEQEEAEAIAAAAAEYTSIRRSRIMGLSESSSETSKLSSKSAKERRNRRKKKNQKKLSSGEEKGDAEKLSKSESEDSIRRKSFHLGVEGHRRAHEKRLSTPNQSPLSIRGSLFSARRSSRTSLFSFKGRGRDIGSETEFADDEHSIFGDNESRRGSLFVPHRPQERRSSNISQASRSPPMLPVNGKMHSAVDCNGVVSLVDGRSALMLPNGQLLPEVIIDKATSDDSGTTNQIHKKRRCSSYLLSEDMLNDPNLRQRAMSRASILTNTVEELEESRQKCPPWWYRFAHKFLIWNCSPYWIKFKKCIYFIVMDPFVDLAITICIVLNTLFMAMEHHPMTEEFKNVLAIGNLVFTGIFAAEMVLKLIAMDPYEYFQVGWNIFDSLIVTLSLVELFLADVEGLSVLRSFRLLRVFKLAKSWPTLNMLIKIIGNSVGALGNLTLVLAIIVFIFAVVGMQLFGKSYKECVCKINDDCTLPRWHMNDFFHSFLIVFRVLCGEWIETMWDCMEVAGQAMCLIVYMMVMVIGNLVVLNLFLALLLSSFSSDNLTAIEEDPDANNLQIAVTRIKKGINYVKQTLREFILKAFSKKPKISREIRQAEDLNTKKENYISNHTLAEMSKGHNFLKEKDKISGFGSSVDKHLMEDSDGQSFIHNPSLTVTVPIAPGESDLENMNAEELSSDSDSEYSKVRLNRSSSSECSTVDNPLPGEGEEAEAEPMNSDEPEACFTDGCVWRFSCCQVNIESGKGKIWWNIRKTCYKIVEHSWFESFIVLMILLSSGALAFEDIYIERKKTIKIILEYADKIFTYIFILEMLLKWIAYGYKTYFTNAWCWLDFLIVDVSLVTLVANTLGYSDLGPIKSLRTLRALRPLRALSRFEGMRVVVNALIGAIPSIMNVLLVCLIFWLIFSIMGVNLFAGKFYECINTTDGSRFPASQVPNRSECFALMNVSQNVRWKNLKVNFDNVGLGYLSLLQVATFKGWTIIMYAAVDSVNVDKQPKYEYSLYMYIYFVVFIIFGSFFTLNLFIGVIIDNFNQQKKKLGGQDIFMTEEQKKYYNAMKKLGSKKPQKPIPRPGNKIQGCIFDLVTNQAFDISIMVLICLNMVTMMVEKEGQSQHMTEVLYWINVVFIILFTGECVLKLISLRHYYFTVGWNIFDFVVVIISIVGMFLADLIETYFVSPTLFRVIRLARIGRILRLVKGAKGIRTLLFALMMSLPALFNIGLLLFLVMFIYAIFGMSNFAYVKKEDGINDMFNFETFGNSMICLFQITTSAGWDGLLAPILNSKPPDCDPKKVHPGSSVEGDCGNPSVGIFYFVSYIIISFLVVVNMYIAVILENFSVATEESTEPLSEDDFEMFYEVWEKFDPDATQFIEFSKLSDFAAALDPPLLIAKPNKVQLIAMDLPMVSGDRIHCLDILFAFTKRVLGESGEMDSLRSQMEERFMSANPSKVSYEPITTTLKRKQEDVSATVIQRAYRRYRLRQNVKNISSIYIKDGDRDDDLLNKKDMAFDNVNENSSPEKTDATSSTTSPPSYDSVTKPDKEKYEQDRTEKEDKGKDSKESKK
Procedure, shortened: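 HEK293 cells stably expressing human Nav1.7. Channel block was read in a functional membrane-potential assay based on FRET between two membrane-associated dyes; IC50 determined.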

hERG (KCNH2) = hERG (KCNH2) (Homo sapiens, UniProt Q12809); assay: Displacement of [35S]-MK0499 from human ERG expressed in HEK293 cell membranes at 10 uM after 2 hrs by liquid scintillation counting analysis relative to control; conditions: membranes of HEK293 cells that express human ERG, probe [35S]-MK0499
Sequence of hERG (KCNH2) (Q12809 whole entry): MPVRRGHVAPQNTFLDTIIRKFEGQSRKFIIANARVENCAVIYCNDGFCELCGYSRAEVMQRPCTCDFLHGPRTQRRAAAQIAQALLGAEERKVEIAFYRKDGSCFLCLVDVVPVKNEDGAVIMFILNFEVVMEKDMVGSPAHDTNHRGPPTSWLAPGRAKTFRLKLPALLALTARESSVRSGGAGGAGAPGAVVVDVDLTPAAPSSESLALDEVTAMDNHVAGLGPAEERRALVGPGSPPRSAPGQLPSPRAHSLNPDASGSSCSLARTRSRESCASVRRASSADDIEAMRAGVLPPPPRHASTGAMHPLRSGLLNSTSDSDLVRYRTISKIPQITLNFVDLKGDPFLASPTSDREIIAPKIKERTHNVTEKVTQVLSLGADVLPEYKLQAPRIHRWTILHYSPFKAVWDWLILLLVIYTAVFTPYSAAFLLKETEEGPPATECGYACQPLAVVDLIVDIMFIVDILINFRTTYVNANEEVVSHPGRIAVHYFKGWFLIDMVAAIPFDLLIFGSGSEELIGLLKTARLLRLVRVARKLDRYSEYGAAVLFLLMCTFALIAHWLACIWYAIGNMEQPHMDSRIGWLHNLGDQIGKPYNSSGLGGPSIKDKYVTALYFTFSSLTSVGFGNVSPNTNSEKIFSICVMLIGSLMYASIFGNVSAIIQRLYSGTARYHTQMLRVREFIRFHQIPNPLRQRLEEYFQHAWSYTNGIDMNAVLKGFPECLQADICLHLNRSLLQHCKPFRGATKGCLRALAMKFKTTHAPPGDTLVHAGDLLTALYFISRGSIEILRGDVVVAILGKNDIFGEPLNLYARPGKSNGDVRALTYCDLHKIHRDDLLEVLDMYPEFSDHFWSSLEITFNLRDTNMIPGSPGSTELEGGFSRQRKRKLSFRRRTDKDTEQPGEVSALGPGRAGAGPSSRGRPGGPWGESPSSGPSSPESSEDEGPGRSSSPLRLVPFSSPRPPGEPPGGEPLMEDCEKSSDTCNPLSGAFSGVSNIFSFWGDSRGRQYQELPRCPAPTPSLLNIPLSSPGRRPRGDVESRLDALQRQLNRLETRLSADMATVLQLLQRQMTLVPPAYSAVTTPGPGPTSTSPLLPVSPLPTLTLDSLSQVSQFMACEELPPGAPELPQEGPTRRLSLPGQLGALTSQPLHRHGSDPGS
Procedure, shortened: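 hERG binding assay measuring displacement of 35S-labelled MK-0499, a known hERG blocker.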

Rattus norvegicus [6] = assay: Analgesic activity in po dosed rat spinal nerve ligation neuropathic pain model assessed as reversal of allodynia measured at 2 to 4 hrs; assay type: functional
Procedure, shortened: (§2)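 Rat spinal nerve ligation model. Seven days after surgery, rats received a single oral dose (3, 10 or 30 mg/kg) of test agent or vehicle. Tactile allodynia was scored at 2, 4, 8 and 24 h post-dose with calibrated von Frey filaments using an up-down paradigm. Threshold is the force giving a 50% withdrawal rate. %MPE = (post-compound − post-SNL)/(pre-SNL − post-SNL) × 100, where 100% is full reversal.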

Rattus norvegicus [7] = assay: Analgesic activity in rat spinal nerve ligation neuropathic pain model assessed as reversal of allodynia at 30 mg/kg, po measured at 2 hrs relative to control; assay type: functional; procedure, shortened: as §2
Rattus norvegicus [8] = assay: Neurotoxicity in rat assessed as reduction in latency time at => 30 mg/kg, po after 2 hrs by rotarod test relative to vehicle-treated control; assay type: toxicity, organism-based; set-up: dose 30 mg/kg, route oral; scale not given: the % may be the effect or the level left; conditions: in vivo
Procedure, shortened: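 Rats trained on rotarod 3 min at 10 rpm; single oral dose of test compound or vehicle (30 or 100 mg/kg); tested at 2 and 4 h post-dose with speed at 10 rpm for 60 s then accelerated to 60 rpm; time to fall after start of acceleration recorded. Significant impairment defined as >20% reduction in latency time.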

Compound	clearance [1] [mL/min/kg]	AUC/dose (Rattus norvegicus [2]) [µM·h/mg/kg]	bioavailability [3] [%]	half-life [4] [h]	IC50 [5] [nM]	inhibition at 2 h, 10 µM (hERG (KCNH2)) [%]	ED50 (Rattus norvegicus [6]) [mg/kg]	Activity (Rattus norvegicus [7]) [%]	Activity (Rattus norvegicus [8]) [%]
CC(C)N1C(=O)[C@H](NC(=O)[C@@H](Cc2ccccc2F)NC(=O)c2ccc(F)cc2C(F)(F)F)CCc2cc(F)ccc21	36	0.45	56	1.7	254	36	–	–	–
O=C(N[C@H](Cc1ccccc1F)C(=O)N[C@@H]1CCc2c(F)c(F)cc(F)c2N(C2CC2)C1=O)c1ccc(F)cc1C(F)(F)F	–	–	–	–	85	31	–	–	–
CC(C)N1C(=O)[C@H](NC(=O)[C@@H](Cc2ccccc2OC(F)(F)F)NC(=O)OC(C)(C)C)CCc2c(F)c(F)cc(F)c21	–	–	–	–	67	24	–	–	–
CC1CC1C(=O)N[C@H](Cc1ccccc1F)C(=O)N[C@@H]1CCc2c(F)c(F)cc(F)c2N(C(C)C)C1=O (stereo partly drawn)	35	0.44	47	0.8	103	0	–	–	–
CC(C)N1C(=O)[C@H](NC(=O)[C@@H](Cc2ccccc2F)NC(=O)c2ccccc2C(F)(F)F)CCc2c(F)c(F)cc(F)c21	–	–	–	–	229	10	–	–	–
CC(C)N1C(=O)[C@H](NC(=O)[C@@H](Cc2ccccc2F)NC(=O)c2ccc(F)cc2C(F)(F)F)CCc2c(F)c(F)cc(F)c21	19	1	68	5.6	103	20	–	–	–
CC1CC1N1C(=O)[C@H](NC(=O)[C@@H](Cc2ccccc2F)NC(=O)c2ccc(F)cc2C(F)(F)F)CCc2c(F)c(F)cc(F)c21 (stereo partly drawn)	–	–	–	–	131	44	–	–	–
Cc1cccc(C)c1OCC(C)N (stereo not drawn) [MEXILETINE]	–	–	–	–	–	–	45	42	–
CC(C)N1C(=O)[C@H](NC(=O)[C@@H](Cc2ccccc2OC(F)(F)F)NC(=O)OC(C)(C)C)CCc2ccccc21	–	0.31	–	–	–	–	–	–	–
CC(C)N1C(=O)[C@H](NC(=O)[C@@H](Cc2ccccc2OC(F)(F)F)NC(=O)OC(C)(C)C)CCc2ccc(C(F)(F)F)cc21	26	0.22	21	1.3	494	19	–	–	–
CC(C)N1C(=O)[C@H](NC(=O)[C@@H](Cc2ccccc2OC(F)(F)F)NC(=O)OC(C)(C)C)CCc2cc(F)ccc21	16	0.66	35	2.3	34	24	–	–	–
CC(C)N1C(=O)[C@H](NC(=O)[C@@H](Cc2ccccc2OC(F)(F)F)NC(=O)OC(C)(C)C)CCc2cc(F)cc(F)c21	17	0.54	30	2.7	57	21	–	–	–
NCC1(CC(=O)O)CCCCC1 [GABAPENTIN]	–	–	–	–	–	–	50	36	> 20
CC(C)N1C(=O)[C@H](NC(=O)[C@@H](Cc2ccccc2F)NC(=O)C2CC2C(F)(F)F)CCc2c(F)c(F)cc(F)c21 (stereo partly drawn)	23	0.79	62	2.2	137	2	–	–	–
CC(C)N1C(=O)[C@H](NC(=O)[C@@H](Cc2ccccc2OC(F)(F)F)NC(=O)OC(C)(C)C)CCc2cc(C(F)(F)F)ccc21	39	0.41	59	1.9	181	7	–	–	–
CC1CC1N1C(=O)[C@H](NC(=O)[C@@H](Cc2ccccc2F)NC(=O)C2CC2C(F)(F)F)CCc2c(F)c(F)cc(F)c21 (stereo partly drawn)	–	–	–	–	101	54	–	–	–
CC(C)N1C(=O)[C@H](NC(=O)[C@@H](Cc2ccccc2F)NC(=O)c2ccc(F)cc2C(F)(F)F)CCc2cc(Cl)ccc21	–	0.58	–	–	–	–	–	–	–
CC(C)N1C(=O)[C@H](NC(=O)[C@@H](Cc2ccccc2F)NC(=O)c2ccc(F)cc2C(F)(F)F)CCc2cc(C(F)(F)F)ccc21	33	0.6	75	2.5	359	10	–	–	–
CC(C)N1C(=O)[C@H](NC(=O)[C@@H](Cc2ccccc2F)NC(=O)c2ccc(F)cc2C(F)(F)F)CCc2cc(F)cc(F)c21	21	0.42	31	1.9	264	34	–	–	–
CC(C)N1C(=O)[C@H](NC(=O)[C@@H](Cc2ccccc2F)NC(=O)c2ccc(F)cc2C(F)(F)F)CCc2cc(Cl)cc(F)c21	21	0.93	74	1.9	260	17	–	–	–
CC(C)N1C(=O)[C@H](NC(=O)[C@@H](Cc2ccccc2OC(F)(F)F)NC(=O)OC(C)(C)C)CCc2ccc(F)cc21	29	0.2	20	2.5	18	26	–	–	–
CC(C)N1C(=O)[C@H](NC(=O)[C@@H](Cc2ccccc2F)NC(=O)c2ccccn2)CCc2c(F)c(F)cc(F)c21	–	–	–	–	443	22	–	–	–
CC(C)N1C(=O)[C@H](NC(=O)[C@@H](Cc2ccccc2OC(F)(F)F)NC(=O)OC(C)(C)C)CCc2cc(Cl)ccc21	–	0.71	–	–	–	–	–	–	–
CC(C)N1C(=O)[C@H](NC(=O)[C@@H](Cc2ccccc2OC(F)(F)F)NC(=O)OC(C)(C)C)CCc2cccc(F)c21	21	0.39	27	2.7	70	24	–	–	–
